Test results: article PMC7064889 (Chembiochem, 2019)

What was measured:
Assay type in all cases: cell-based, human
M21 cells [1] = assay: live cell imaging
Outline: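 Cells were grown overnight on glass-slip chambers and counterstained with LysoTracker Red DND-99. They were then incubated 10 min with fluorescent test peptide: 5 μM for the non-PEGylated peptide, 10 μM for the 5 kDa PEGylated peptide. Washing was careful but thorough. Confocal live-cell microscopy followed, with z-stacking and gain set in the peptide channel.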

M21L cells = assay: flow cytometry uptake, M21L cells
Outline: (§1)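 Cells (2×10^6) were incubated with fluorescently labelled cyclic RGD test peptide (30 μM) for 0, 10 or 30 min. They were washed with buffer and analysed by flow cytometry. The negative control received no peptide.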

M21 cells [2] = assay: flow cytometry uptake, M21 cells
Outline: as §1

[3] = peptide 30 μM, 0, 10, 30 min, 37 °C, medium without FCS

c(RGDw(pyren‐1‐yl)K(PEG5000)) [peptide 2]
colocalization with lysosomes, M21 (M21 cells [1]; LysoTracker Red DND-99, 10 min, 37 °C, peptide 1 5 μM, peptide 2 10 μM): colocalizes largely with lysosomes
localization by z-stacking, M21 (M21 cells [1]; Z-stack, peptide 10 μM, 10 min): presence of peptide inside the cells
0 min sample versus negative control (no peptide), M21L (M21L cells; peptide 30 μM, 0 min): largely overlaps with the 0 min samples
flow cytometry fluorescence, M21L (M21L cells; [3]): not for αv deficient M21L cells
uptake in M21L cells (flow cytometry and live cell imaging) (M21L cells; αv-deficient M21L cells): no uptake in αv‐deficient M21L cells
mode of uptake (conclusion from flow cytometry and live cell imaging) (M21 cells [2]; M21 versus M21L cells, flow cytometry 30 μM plus imaging): integrin‐mediated endocytosis
0 min sample versus negative control (no peptide), M21 (M21 cells [2]; peptide 30 μM, 0 min): largely overlaps with the 0 min samples
uptake selectivity M21 versus M21L, flow cytometry (M21 cells [2]; peptide 30 μM, 0, 10, 30 min): uptake of peptide 2 only by M21 cells
flow cytometry fluorescence, M21 (M21 cells [2]; [3]): significant fluorescence
